In brackets after ≈: the same amount, converted by molar mass.

Series [1] addresses β-glucosidase. The series can be described thus: β-Glucosidase inhibition assay. The format is biochemical. The settings on record: for β-glucosidase inhibition: at 100 μg mL^−1.
Series [2] has as its target rat intestinal α-glucosidase. Nature of the series: α-Glucosidase inhibition assay. The format is biochemical. The settings on record: for α-glucosidase inhibition: at 100 μg mL^−1.
Series [3] addresses T1, α-amylase (Sus scrofa, UniProt P00690).
T1 sequence (P00690 16-511): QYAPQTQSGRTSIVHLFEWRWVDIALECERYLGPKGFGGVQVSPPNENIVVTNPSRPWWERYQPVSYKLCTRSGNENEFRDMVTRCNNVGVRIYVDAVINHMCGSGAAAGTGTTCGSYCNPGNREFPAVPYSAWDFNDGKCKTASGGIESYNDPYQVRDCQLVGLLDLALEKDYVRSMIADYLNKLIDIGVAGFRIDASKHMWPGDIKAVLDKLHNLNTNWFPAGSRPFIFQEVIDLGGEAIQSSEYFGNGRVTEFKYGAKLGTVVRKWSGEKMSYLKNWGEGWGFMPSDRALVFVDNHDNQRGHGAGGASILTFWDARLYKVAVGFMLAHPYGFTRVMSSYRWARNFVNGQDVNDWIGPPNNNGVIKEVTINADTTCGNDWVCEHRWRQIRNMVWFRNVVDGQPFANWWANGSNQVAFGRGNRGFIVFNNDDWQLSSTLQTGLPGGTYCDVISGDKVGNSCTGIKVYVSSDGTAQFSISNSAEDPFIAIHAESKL
Nature of the series: α-Amylase inhibitory assay. The format is biochemical. The settings on record: at 100 μg mL^−1.

Series [4] is described as follows: DPPH free radical scavenging assay. The settings on record: at 75 μg mL^−1. The method, boiled down:
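Test samples were mixed with 3.0 mL of 0.1 mM DPPH in methanol, shaken vigorously, and held 30 min at room temperature in the dark. Absorbance was read at 515 nm and % scavenging calculated. BHT was the positive control and methanol the negative control.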
A general note: DPPH is a stable violet radical that fades when it is reduced.

Series [5] can be described thus: Solubility studies of nano-curcumin in water. As to conditions: deionized water. The format is physicochemical. The gist of the method: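 Each test sample was stirred in 30 mL deionized water at room temperature for 24 h to make a saturated solution. Undissolved particles were removed by centrifugation, and the liquid was filtered through a PTFE membrane. The filtrate was diluted with an equal volume of deionized water, and dissolved curcumin was quantified by UV/Vis absorbance at 422 nm.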

`C[C@H]1O[C@H](O[C@H]2[C@H](O)[C@@H](O)[C@@H](O[C@H]3[C@H](O)[C@@H](O)C(O)O[C@@H]3CO)O[C@@H]2CO)[C@H](O)[C@@H](O)[C@@H]1N[C@H]1C=C(CO)[C@@H](O)[C@H](O)[C@H]1O` (stereo partly drawn) [Acarbose, acarbose]: in series [1], the “IC50, mean ± SD, β-Glucosidase” value is 45.55 ± 0.21 µg/mL (≈ 70.6 µM) and the β-glucosidase inhibition stood at 66.05 ± 0.47%. Also, in series [2], the “IC50, mean ± SD, α-Glucosidase” value came out at 45.76 ± 0.13 µg/mL (≈ 70.9 µM) and the α-glucosidase inhibition turned out to be 66.04 ± 0.18%. Besides, in series [3], the α-amylase inhibition is on record as 68.74 ± 0.28%.
As for `Cc1cc(C(C)(C)C)c(O)c(C(C)(C)C)c1` [BHT, Butylated hydroxytoluene], in series [4], the “DPPH free radical scavenging activity” value worked out at 50.48 ± 1.11%.
Broadly, the solubility is the dissolved amount per volume that the medium holds. For orientation: solubility (thermodynamic) means the concentration in solution at equilibrium with solid. As for `COc1cc(/C=C/C(=O)CC(=O)/C=C/c2ccc(O)c(OC)c2)ccc1O` [Curcumin, diferuloylmethane], in series [1], the “IC50, mean ± SD, β-Glucosidase” value was 51.92 ± 0.14 µg/mL (≈ 141 µM) and the β-glucosidase inhibition came out at 50.38 ± 0.11%. This compound also displayed a α-glucosidase inhibition in series [2] of 47.87 ± 0.31%. In series [5], the concentration in solution (solubility at 24 h) was 0.98 µg/mL (≈ 2.66 µM). Moreover, the thermodynamic solubility at 24 h in series [5] (water, thermodynamic from solid) is 2.68 µM (≈ 0.987 µg/mL). Besides, the “DPPH free radical scavenging activity” value in series [4] is recorded as 45.63 ± 0.78%.
